ChEMBL document CHEMBL3525946, “Species comparison of in vivo P-glycoprotein-mediated brain efflux using mdr1a-deficient rats and mice” (Drug Metab Dispos, 2012)

How the values were obtained:
[1] = Total drug level in mdr1a-deficient rat brain at 9 mg/kg/day administered through continuous minipump treatment for 3 days by UPLC-MS analysis; format: ADME, organism-based; conditions: other: continuous minipump, read-out: Drug uptake
Procedure, shortened: (§1)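 Drug was infused subcutaneously by osmotic minipump for 3 days to steady state, at 1 µl/h in mice and 10 µl/h in rats, with doses derived from body weight and delivery rate. Animals were decapitated. Plasma came from EDTA trunk blood spun at 5000 g for 10 min at 4 °C. Whole brain was homogenised 1:4 in 70% acetonitrile and the supernatant kept. Samples were protein-precipitated with internal standard and analysed by UPLC. n=3-5, mean ± SEM.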

[2] = Total brain to plasma partition coefficient of the compound in mdr1a-deficient rat at 9 mg/kg/day administered through continuous minipump treatment for 3 days; format: ADME, organism-based; conditions: brain and plasma, other: continuous minipump
[3] = Percentage unbound in Crl:NMRI(Han) mouse brain at 1 uM after 5 hrs by equilibrium dialysis method; format: ADME, tissue-based
Procedure, shortened: (§2)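 Equilibrium dialysis (12-14 kDa membrane) of plasma or brain homogenate from naïve male Sprague-Dawley rats or Crl:NMRI(Han) mice. Donor side spiked to 1 µM final; receiver phosphate buffer pH 7.4; 37°C for 5 h. Buffer phase quantified by LC-MS. Brain fu corrected for homogenate dilution to intact tissue. Mean of two independent determinations.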

[4] = Total plasma concentration in mdr1a-deficient mouse at 12 mg/kg/day administered through continuous minipump treatment for 3 days by UPLC-MS analysis; format: ADME, organism-based; conditions: other: continuous minipump; procedure, shortened: as §1
[5] = Percentage unbound in Sprague-Dawley rat plasma at 1 uM after 5 hrs by equilibrium dialysis method; format: ADME, cell-free; procedure, shortened: as §2
[6] = Total brain to plasma partition coefficient of the compound in wild type Crl:CF1 mouse expressing Abcb1a mutant at 12 mg/kg/day administered through continuous minipump treatment for 3 days; format: ADME, organism-based; conditions: brain and plasma, other: continuous minipump
Procedure, shortened: (§3)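 Rats (SD-Abcb1a knockout or wild-type, 350-500 g) or mice (Crl:CF1-Abcb1a mutant or CF-1 background, 25-45 g) received drug by subcutaneous osmotic minipump (pump content as free base) for 3 days to steady state. After decapitation, trunk EDTA plasma and whole brain (homogenised 1:4 in 70% acetonitrile) were assayed by UPLC. Kp = total brain/total plasma concentration. n=3-5, mean ± SEM.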

[7] = Total brain to plasma partition coefficient of the compound in wild type Sprague-Dawley rat expressing Abcb1a at 9 mg/kg/day administered through continuous minipump treatment for 3 days; format: ADME, organism-based; conditions: brain and plasma, other: continuous minipump
[8] = Percentage unbound in Crl:NMRI(Han) mouse plasma at 1 uM after 5 hrs by equilibrium dialysis method; format: ADME, cell-free; procedure, shortened: as §2
[9] = Unbound brain to plasma partition coefficient of the compound in wild type Crl:CF1 mouse expressing Abcb1a mutant at 12 mg/kg/day administered through continuous minipump treatment for 3 days; format: ADME, organism-based; conditions: other: continuous minipump, read-out: K(p,uu,brain)
Procedure, shortened: (§4)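 Kp,uu = Cbrain,total × fu,brain / Cplasma,total × fu,plasma, using steady-state totals from 3-day subcutaneous minipump infusion. Free fractions came from equilibrium dialysis (12-14 kDa membrane) of naive Sprague-Dawley rat or NMRI mouse plasma or brain homogenate spiked to 1 µM final, against pH 7.4 phosphate buffer for 5 h at 37 °C, read by LC-MS and corrected for brain dilution. fu is the mean of two determinations.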

[10] = Unbound brain to plasma partition coefficient of the compound in wild type Sprague-Dawley rat expressing Abcb1a at 9 mg/kg/day administered through continuous minipump treatment for 3 days; format: ADME, organism-based; conditions: other: continuous minipump, read-out: K(p,uu,brain)
[11] = Total plasma concentration in wild type Crl:CF1 mouse expressing Abcb1a mutant at 12 mg/kg/day administered through continuous minipump treatment for 3 days by UPLC-MS analysis; format: ADME, organism-based; conditions: other: continuous minipump; procedure, shortened: as §1
[12] = Unbound brain to plasma partition coefficient of the compound in mdr1a-deficient mouse at 12 mg/kg/day administered through continuous minipump treatment for 3 days; format: ADME, organism-based; conditions: other: continuous minipump, read-out: K(p,uu,brain); procedure, shortened: as §4
[13] = Total plasma concentration in wild type Sprague-Dawley rat expressing Abcb1a at 9 mg/kg/day administered through continuous minipump treatment for 3 days by UPLC-MS analysis; format: ADME, organism-based; conditions: other: continuous minipump; procedure, shortened: as §1
[14] = Total plasma concentration in mdr1a-deficient rat at 9 mg/kg/day administered through continuous minipump treatment for 3 days by UPLC-MS analysis; format: ADME, organism-based; conditions: other: continuous minipump; procedure, shortened: as §1
[15] = Total brain to plasma partition coefficient of the compound in mdr1a-deficient mouse at 12 mg/kg/day administered through continuous minipump treatment for 3 days; format: ADME, organism-based; conditions: other: continuous minipump; procedure, shortened: as §3
[16] = Unbound brain to plasma partition coefficient of the compound in mdr1a-deficient rat at 9 mg/kg/day administered through continuous minipump treatment for 3 days; format: ADME, organism-based; conditions: other: continuous minipump, read-out: K(p,uu,brain)
[17] = Total drug level in mdr1a-deficient mouse brain at 12 mg/kg/day administered through continuous minipump treatment for 3 days by UPLC-MS analysis; format: ADME, organism-based; conditions: other: continuous minipump, read-out: Drug uptake; procedure, shortened: as §1
[18] = Total drug level in wild type Sprague-Dawley rat brain expressing Abcb1a at 9 mg/kg/day administered through continuous minipump treatment for 3 days by UPLC-MS analysis; format: ADME, organism-based; conditions: other: continuous minipump, read-out: Drug uptake; procedure, shortened: as §1
[19] = Total drug level in wild type Crl:CF1 mouse brain expressing Abcb1a mutant at 12 mg/kg/day administered through continuous minipump treatment for 3 days by UPLC-MS analysis; format: ADME, organism-based; conditions: other: continuous minipump, read-out: Drug uptake; procedure, shortened: as §1
[20] = Percentage unbound in Sprague-Dawley rat brain at 1 uM after 5 hrs by equilibrium dialysis method; format: ADME, tissue-based; procedure, shortened: as §2
[21] = Unbound brain to plasma partition coefficient of the compound in mdr1a-deficient mouse at 4 mg/kg/day administered through continuous minipump treatment for 3 days; format: ADME, organism-based; conditions: other: continuous minipump, read-out: K(p,uu,brain); procedure, shortened: as §4
[22] = Unbound brain to plasma partition coefficient of the compound in mdr1a-deficient rat at 5 mg/kg/day administered through continuous minipump treatment for 3 days; format: ADME, organism-based; conditions: other: continuous minipump, read-out: K(p,uu,brain); procedure, shortened: as §4
[23] = Unbound brain to plasma partition coefficient of the compound in wild type Crl:CF1 mouse expressing Abcb1a mutant at 4 mg/kg/day administered through continuous minipump treatment for 3 days; format: ADME, organism-based; conditions: other: continuous minipump, read-out: K(p,uu,brain); procedure, shortened: as §4
[24] = Total drug level in mdr1a-deficient mouse brain at 4 mg/kg/day administered through continuous minipump treatment for 3 days by UPLC-MS analysis; format: ADME, organism-based; conditions: other: continuous minipump, read-out: Drug uptake; procedure, shortened: as §1
[25] = Total drug level in mdr1a-deficient rat brain at 5 mg/kg/day administered through continuous minipump treatment for 3 days by UPLC-MS analysis; format: ADME, organism-based; conditions: other: continuous minipump, read-out: Drug uptake; procedure, shortened: as §1
[26] = Total plasma concentration in mdr1a-deficient mouse at 4 mg/kg/day administered through continuous minipump treatment for 3 days by UPLC-MS analysis; format: ADME, organism-based; conditions: other: continuous minipump; procedure, shortened: as §1
[27] = Total plasma concentration in wild type Crl:CF1 mouse expressing Abcb1a mutant at 4 mg/kg/day administered through continuous minipump treatment for 3 days by UPLC-MS analysis; format: ADME, organism-based; conditions: other: continuous minipump; procedure, shortened: as §1
[28] = Total plasma concentration in wild type Sprague-Dawley rat expressing Abcb1a at 5 mg/kg/day administered through continuous minipump treatment for 3 days by UPLC-MS analysis; format: ADME, organism-based; conditions: other: continuous minipump; procedure, shortened: as §1
[29] = Total brain to plasma partition coefficient of the compound in wild type Sprague-Dawley rat expressing Abcb1a at 5 mg/kg/day administered through continuous minipump treatment for 3 days; conditions: brain and plasma, other: continuous minipump
[30] = Total plasma concentration in mdr1a-deficient rat at 5 mg/kg/day administered through continuous minipump treatment for 3 days by UPLC-MS analysis; format: ADME, organism-based; conditions: other: continuous minipump; procedure, shortened: as §1
[31] = Total drug level in wild type Crl:CF1 mouse brain expressing Abcb1a mutant at 4 mg/kg/day administered through continuous minipump treatment for 3 days by UPLC-MS analysis; format: ADME, organism-based; conditions: other: continuous minipump, read-out: Drug uptake; procedure, shortened: as §1
[32] = Total brain to plasma partition coefficient of the compound in mdr1a-deficient mouse at 4 mg/kg/day administered through continuous minipump treatment for 3 days; conditions: other: continuous minipump
[33] = Total brain to plasma partition coefficient of the compound in mdr1a-deficient Sprague-Dawley rat at 5 mg/kg/day administered through continuous minipump treatment for 3 days; conditions: brain and plasma, other: continuous minipump
[34] = Total brain to plasma partition coefficient of the compound in wild type Crl:CF1 mouse expressing Abcb1a mutant at 4 mg/kg/day administered through continuous minipump treatment for 3 days; conditions: brain and plasma, other: continuous minipump
[35] = Unbound brain to plasma partition coefficient of the compound in wild type Sprague-Dawley rat expressing Abcb1a at 5 mg/kg/day administered through continuous minipump treatment for 3 days; format: ADME, organism-based; conditions: other: continuous minipump, read-out: K(p,uu,brain); procedure, shortened: as §4
[36] = Total drug level in wild type Sprague-Dawley rat brain expressing Abcb1a at 5 mg/kg/day administered through continuous minipump treatment for 3 days by UPLC-MS analysis; format: ADME, organism-based; conditions: other: continuous minipump, read-out: Drug uptake; procedure, shortened: as §1

SMILES: COc1ccc(C(CN(C)C)C2(O)CCCCC2)cc1.Cl (stereo not given) [VENLAFAXINE HYDROCHLORIDE]
- concentration at 72 h [1]: 389 ng/g
- Kp at 72 h [2]: 6.3
- fraction unbound at 5 h, 1 µM [3]: 0.18
- concentration at 72 h [4]: 105 ng/mL
- fraction unbound at 5 h, 1 µM [5]: 0.64
- Kp at 72 h [6]: 4.7
- Kp at 72 h [7]: 3.3
- fraction unbound at 5 h, 1 µM [8]: > 0.99
- Kp uu at 72 h [9]: 0.86
- Kp uu at 72 h [10]: 0.45
- concentration at 72 h [11]: 85 ng/mL
- Kp uu at 72 h [12]: 1.4
- concentration at 72 h [13]: 50 ng/mL
- concentration at 72 h [14]: 63 ng/mL
- Kp at 72 h [15]: 8.3
- Kp uu at 72 h [16]: 0.89
- concentration at 72 h [17]: 828 ng/g
- concentration at 72 h [18]: 158 ng/g
- concentration at 72 h [19]: 403 ng/g
- fraction unbound at 5 h, 1 µM [20]: 0.092

SMILES: Cc1nc2n(c(=O)c1CCN1CCC(c3noc4cc(F)ccc34)CC1)CCCC2 [RISPERIDONE]
- Kp uu at 72 h [21]: 0.81
- fraction unbound at 5 h, 1 µM [3]: 0.058
- fraction unbound at 5 h, 1 µM [5]: 0.11
- Kp uu at 72 h [22]: 1.4
- Kp uu at 72 h [23]: 0.11
- concentration at 72 h [24]: 149 ng/g
- fraction unbound at 5 h, 1 µM [8]: 0.27
- concentration at 72 h [25]: 295 ng/g
- concentration at 72 h [26]: 40 ng/mL
- concentration at 72 h [27]: 43 ng/mL
- concentration at 72 h [28]: 194 ng/mL
- Kp at 72 h [29]: 0.22
- concentration at 72 h [30]: 168 ng/mL
- concentration at 72 h [31]: 21 ng/g
- Kp at 72 h [32]: 3.8
- Kp at 72 h [33]: 1.9
- Kp at 72 h [34]: 0.52
- Kp uu at 72 h [35]: 0.17
- fraction unbound at 5 h, 1 µM [20]: 0.09
- concentration at 72 h [36]: 41 ng/g
